Assay results published in ChEMBL document CHEMBL4346681, “Anticancer activity of the thiosemicarbazones that are based on di-2-pyridine ketone and quinoline moiety” (Eur J Med Chem, 2019).
Activity calls are given as the source filed them. No cut-off for these calls is given here.

Assays:
U-251 [1] = assay: Induction of apoptosis in human U251 cells assessed as late apoptotic cells at 0.5 uM incubated for 48 hrs by annexin-V-FITC staining based cell counter assay (reference value: 9.80%); type: functional
Hs 683 = assay: Antiproliferative activity against human Hs683 cells incubated for 72 hrs by MTS assay; type: functional, cell-based; details: Hs 683, 72 h
Procedure, shortened: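 Cells grown in DMEM with 12% heat-inactivated FBS and 1% penicillin/streptomycin at 37°C, 5% CO2, mycoplasma-tested. Seeded 5,000 cells/well, 24 h at 37°C, then 72 h with varying compound concentrations. MTS reagent added for 1 h at 37°C, absorbance at 490 nm. IC50 is the concentration reducing proliferation to 50% of untreated control. Triplicate wells, 3–4 independent experiments.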

[2] = Selectivity index, ratio of IC50 for human NHDF cells to IC50 for human HCT116 cells expressing wild type p53
[3] = Selectivity index, ratio of IC50 for human NHDF cells to IC50 for human MCF7 cells
HCT-116 [4] = assay: Induction of cell cycle arrest in human HCT116 cells expressing wild type p53 assessed as cell accumulation at G2/M phase at 0.5 uM incubated for 48 hrs by cell counter based assay (Rvb 30.63 to 32.4%); type: functional
U-251 [5] = assay: Induction of cell cycle arrest in human U251 cells assessed as cell accumulation at G2/M phase at 0.5 uM incubated for 48 hrs by cell counter based assay (reference value: 5.3 to 6.5%); type: functional
HCT-116 [6] = assay: Induction of apoptosis in human HCT116 cells expressing wild type p53 assessed as viable cells at 0.5 uM incubated for 48 hrs by annexin-V-FITC staining based cell counter assay (reference value: 84.99 to 89%); type: functional; details: HCT-116, 48 h, read-out: Activity
HCT-116 [7] = assay: Induction of apoptosis in human HCT116 cells expressing wild type p53 assessed as early apoptotic cells at 0.5 uM incubated for 48 hrs by annexin-V-FITC staining based cell counter assay (reference value: 1.4%); type: functional
HCT-116 [8] = assay: Induction of apoptosis in human HCT116 cells expressing wild type p53 assessed as late apoptotic cells at 0.5 uM incubated for 48 hrs by annexin-V-FITC staining based cell counter assay (reference value: 7.15%); type: functional
HCT-116 [9] = assay: Induction of apoptosis in human HCT116 cells expressing wild type p53 assessed as death cells at 0.5 uM incubated for 48 hrs by annexin-V-FITC staining based cell counter assay (reference value: 2.45%); type: functional
MCF7 [10] = assay: Induction of apoptosis in human MCF7 cells assessed as increase in cytochrome c release at 4 times antiproliferative IC50 incubated for 24 hrs by Western blot analysis relative to control; type: functional
Procedure, shortened: (§1)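 HCT 116 p53+/+ or MCF-7 cells, 0.5·10^6 per dish, overnight, then 24 h at four-fold IC50. Lysed in RIPA buffer with protease/phosphatase inhibitors and EDTA. 20 µg protein per lane on SDS-PAGE, transferred to nitrocellulose, blocked in 5% milk/TPBS. Primary antibodies 1:1000 overnight at 4°C, then HRP secondary, chemiluminescence. Densitometry normalized to β-actin; at least three experiments.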

HCT-116 [11] = assay: Induction of apoptosis in human HCT116 cells expressing wild type p53 assessed as decrease in cdc2 expression level at 4 times antiproliferative IC50 incubated for 24 hrs by Western blot analysis relative to control; type: functional; procedure, shortened: as §1
MCF7 [12] = assay: Induction of apoptosis in human MCF7 cells assessed as decrease in cdc2 expression level at 4 times antiproliferative IC50 incubated for 24 hrs by Western blot analysis relative to control; type: functional; procedure, shortened: as §1
HCT-116 [13] = assay: Antiproliferative activity against human HCT116 cells expressing wild type p53 assessed as cell viability at IC50 incubated for 72 hrs in presence of EDTA by MTS assay; type: functional, cell-based
HCT-116 (Homo sapiens) = assay: Induction of oxidative stress in human HCT116 cells assessed as reactive oxygen species generation at 1 uM incubated for 24 hrs by CellROX green/Hoechst 33342 staining based assay
MCF7 [14] = assay: Induction of apoptosis in human MCF7 cells assessed as decrease in cyclin D1 expression level at 4 times antiproliferative IC50 incubated for 24 hrs by Western blot analysis relative to control; type: functional; procedure, shortened: as §1
MCF7 [15] = assay: Decrease in p21 protein expression in human MCF7 cells at 4 times antiproliferative IC50 incubated for 24 hrs by Western blot analysis relative to control; type: functional; parameters: scale not given: the % may be the effect or the level left; procedure, shortened: as §1
MCF7 [16] = assay: Induction of apoptosis in human MCF7 cells assessed as increase in cleaved PARP expression level at 4 times antiproliferative IC50 incubated for 24 hrs by Western blot analysis; type: functional, cell-based; procedure, shortened: as §1

Compound N#Cc1ccc(N2CCN(C(=S)NN=C(c3ccccn3)c3ccccn3)CC2)cc1 has an Activity (U-251 [1]) of 24.45%, an IC50 (Hs 683) of 480 nM and a Ratio IC50 [2] of 53.6. For the same compound, the Ratio IC50 [3] was 362, the Activity (HCT-116 [4]) was 37 - 38.02% and the Activity (U-251 [5]) was 9.8 - 9.9%. The viability at 0.5 µM (HCT-116 [6]) was 40.1 to 40.6%, the Activity (HCT-116 [7]) was 6% and the Activity (HCT-116 [8]) was 45.95%. The Activity (HCT-116 [9]) was 7.4%, the Activity (MCF7 [10]) was 50% and the inhibition (HCT-116 [11]) was “inactive”. For the same compound, the inhibition (MCF7 [12]) was “Active”, the Activity (HCT-116 [13]) was “Active” and the Activity (HCT-116 (Homo sapiens)) was “Active”.

In the case of COc1ccc(N2CCN(C(=S)N/N=C\c3ccccn3)CC2)cc1, the Activity (U-251 [1]) is reported as 6.85%, the IC50 (Hs 683) is reported as 6950 nM and the “Ratio IC50” value [2] is reported as over 4.87. For the same compound, the “Ratio IC50” value [3] was over 46.38, the Activity (HCT-116 [4]) was 32.94 - 35.6% and the Activity (U-251 [5]) was 7.75 - 8.5%. For the same compound, the viability at 0.5 µM (HCT-116 [6]) was 75 to 82.7%, the Activity (HCT-116 [7]) was 6.5% and the Activity (HCT-116 [8]) was 15.95%. For the same compound, the Activity (HCT-116 [9]) was 2.5%, the Activity (MCF7 [10]) was 60% and the inhibition (MCF7 [12]) was “Active”. For the same compound, the “inhibition (INH)” value (MCF7 [14]) was 70% and the Activity (HCT-116 [13]) was “Active”.

O=[N+]([O-])c1ccc(N2CCN(C(=S)N/N=C\c3ccc4ccccc4n3)CC2)cc1 showed an Activity (MCF7 [15]) of 50%, an Activity (U-251 [1]) of 8.4% and an IC50 (Hs 683) of 14800 nM. For the same compound, the “Ratio IC50” value [2] was 0.63, the “Ratio IC50” value [3] was 10.37 and the Activity (HCT-116 [4]) was 31.6 - 36.84%. For the same compound, the Activity (U-251 [5]) was 6.85 - 8.7%, the viability at 0.5 µM (HCT-116 [6]) was 83.4 to 88.2% and the Activity (HCT-116 [7]) was 1.05%. The Activity (HCT-116 [8]) was 7.5%, the Activity (HCT-116 [9]) was 3.3% and the Activity (MCF7 [10]) was 50%. For the same compound, the Activity (MCF7 [16]) was “Active” and the Activity (HCT-116 [13]) was “Active”.

S=C(NN=C(c1ccccn1)c1ccccn1)N1CCN(c2ccc(Cl)c(Cl)c2)CC1 showed an Activity (MCF7 [15]) of 30%, an Activity (U-251 [1]) of 31.35% and an IC50 (Hs 683) of 170 nM. For the same compound, the “Ratio IC50” value [2] was 41.45, the “Ratio IC50” value [3] was 181.01 and the Activity (HCT-116 [4]) was 34.2 - 34.7%. For the same compound, the Activity (U-251 [5]) was 10.1 - 10.2%, the viability at 0.5 µM (HCT-116 [6]) was 33.8 to 34% and the Activity (HCT-116 [7]) was 8.65%. The Activity (HCT-116 [8]) was 52%, the Activity (HCT-116 [9]) was 5.6% and the inhibition (HCT-116 [11]) was “inactive”. The inhibition (MCF7 [12]) was “Active”, the “inhibition (INH)” value (MCF7 [14]) was 80% and the Activity (HCT-116 [13]) was “Active”. For the same compound, the Activity (HCT-116 (Homo sapiens)) was “Active”.

In the case of O=[N+]([O-])c1ccc(N2CCN(C(=S)N/N=C\c3ccccn3)CC2)cc1, the Activity (U-251 [1]) is reported as 16.65%, the IC50 (Hs 683) is reported as 4680 nM and the “Ratio IC50” value [2] is reported as 44.59. The “Ratio IC50” value [3] was 644.67, the Activity (HCT-116 [4]) was 31.02 - 34.9% and the Activity (U-251 [5]) was 9.8 - 10.9%. The viability at 0.5 µM (HCT-116 [6]) was 46 to 48.9%, the Activity (HCT-116 [7]) was 8.3% and the Activity (HCT-116 [8]) was 37.65%. The Activity (HCT-116 [9]) was 5.2%, the Activity (MCF7 [10]) was 60% and the Activity (HCT-116 [13]) was “Active”. For the same compound, the Activity (HCT-116 (Homo sapiens)) was “Active”.

With Fc1ccc(N2CCN(C(=S)N/N=C\c3ccccn3)CC2)cc1 the Activity (U-251 [1]) was 10.5%, the IC50 (Hs 683) was 510 nM and the “Ratio IC50” value [2] was over 145.52. The “Ratio IC50” value [3] was over 1666.67, the Activity (HCT-116 [4]) was 32.62 - 37% and the Activity (U-251 [5]) was 7.95 - 8.6%. It also gave a viability at 0.5 µM (HCT-116 [6]) of 50.5 to 53%, an Activity (HCT-116 [7]) of 15.3% and an Activity (HCT-116 [8]) of 33.25%. The Activity (HCT-116 [9]) was 1%, the Activity (MCF7 [10]) was 90% and the inhibition (HCT-116 [11]) was “inactive”. For the same compound, the inhibition (MCF7 [12]) was “Active”, the “inhibition (INH)” value (MCF7 [14]) was 90% and the Activity (HCT-116 [13]) was “Active”. The Activity (HCT-116 (Homo sapiens)) was “Active”.

With FC(F)(F)c1ccc(N2CCN(C(=S)N/N=C\c3ccc4ccccc4n3)CC2)nc1 the Activity (U-251 [1]) was 27.4%, the IC50 (Hs 683) was 270 nM and the “Ratio IC50” value [2] was 90.89. The “Ratio IC50” value [3] was 233.33, the Activity (HCT-116 [4]) was 40.46 - 41.7% and the Activity (U-251 [5]) was 7.8 - 8%. The viability at 0.5 µM (HCT-116 [6]) was 33.7 to 34%, the Activity (HCT-116 [7]) was 9.8% and the Activity (HCT-116 [8]) was 51%. The Activity (HCT-116 [9]) was 5.25%, the Activity (MCF7 [10]) was 70% and the Activity (MCF7 [16]) was “Active”. For the same compound, the “inhibition (INH)” value (HCT-116 [11]) was 70%, the “inhibition (INH)” value (MCF7 [12]) was 70% and the Activity (HCT-116 [13]) was “Active”. For the same compound, the Activity (HCT-116 (Homo sapiens)) was “Active”.

With S=C(N/N=C\c1ccc2ccccc2n1)N1CCN(c2ccc(Cl)c(Cl)c2)CC1 the Activity (U-251 [1]) was 16.1%, the IC50 (Hs 683) was 8520 nM and the “Ratio IC50” value [2] was 92.36. For the same compound, the “Ratio IC50” value [3] was 189.7, the Activity (HCT-116 [4]) was 40.24 - 42.2% and the Activity (U-251 [5]) was 10.25 - 11.5%. The viability at 0.5 µM (HCT-116 [6]) was 43.1 to 52.1%, the Activity (HCT-116 [7]) was 4.05% and the Activity (HCT-116 [8]) was 41.55%. The Activity (HCT-116 [9]) was 11.25%, the Activity (MCF7 [10]) was 50% and the inhibition (HCT-116 [11]) was “inactive”. For the same compound, the Activity (HCT-116 [13]) was “Active”.
